Published values of several laboratories.

Oc1c(Br)cc(Cl)c2cccnc12
Vd/F (Sprague-Dawley rat, plasma; oral, 20 mg/kg): 39.9 L/kg

COc1ccc(CC(CC(=O)O)C(=O)O)cc1OC (stereo not drawn)
CC50 (Huh7.5; cell growth or viability, MTT): > 5 mM

CCn1cnc2c(=O)[nH]c(N)nc21.NCCNCCN.[Pt+2]
IC50 (CCRF-CEM; cell growth or viability, WST-1): > 0.1 mM

CN1CCN(c2nc(-c3ccccn3)nc3ccccc23)CC1
microsomal CLint (metabolic stability; mouse, liver microsomes): 19 µL/min/mg

COC[C@@H](Cc1ccc(OC)c(OC)c1)[C@@H](COC)Cc1ccc(OC)c(OC)c1
CC50 (Huh7.5; cell growth or viability, MTT): 5 mM

O=C(Nc1cccc(-c2ncco2)c1)c1cc([N+](=O)[O-])c(F)cc1F
scaled CLint (metabolic stability; CD-1 mouse, liver microsomes; 1 µM, 1 h, pH 7.4): 2200 mL/min/kg

Fc1ccc(Nc2nc(-c3ccccn3)nc3ccccc23)cc1
microsomal CLint (metabolic stability; mouse, liver microsomes): 138 µL/min/mg

O=C(Nc1cncc(-c2nc3ccccc3o2)c1)c1cc([N+](=O)[O-])c(N2CCNCC2)cc1Cl
scaled CLint (metabolic stability; CD-1 mouse, liver microsomes; 1 µM, 1 h, pH 7.4): 10 mL/min/kg

NC(=O)c1cnc2[nH]ccc2c1N[C@@H]1[C@@H]2CC3C[C@H]1C[C@@](O)(C3)C2
inhibition (ATP-binding cassette sub-family C member 4 (ABCC4, Homo sapiens, UniProt O15439); transporter uptake, inhibitor, radiometric; Sf9; 100 µM, 5 min, pH 7, cell membranes): < 50%
